A short description of series [1]: Antioxidant activity against ABTS radical assessed as trolox equivalents by TEAC assay. It counts as functional. A digest of the protocol: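 ABTS radical cation diluted in PBS pH 7.4 to A734 0.70, equilibrated at 30 °C, then added to sample solutions in MeOH at 0.3, 0.5, 1 and 1.5 concentration. Inhibition of A734 versus MeOH blank, run in triplicate, plotted against concentration alongside Trolox standard. TEAC = Trolox concentration equivalent in capacity to 1 mM compound.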

The test system of series [2] is PC-3. In words: Cytotoxicity against human PC3 cells. It counts as cell-based.
In series [3] the test system is PC-3. In words: Antioxidant activity in human PC3 cells assessed as decrease in t-BuOOH-induced ROS elevation at 1 to 10 uM incubated for 24 hrs prior to t-BuOOH-challenge measured after 30 mins by dichlorofluorescein-based flow cytometric analysis. It counts as functional, cell-based. The method, boiled down: (§1)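 PC3 cells grown in DMEM with 2 mM L-glutamine, 10% heat-inactivated FBS and 1% pen/strep at 37 °C, then exposed to compound for 24 h. Exposed to 300 μM t-BuOOH for 30 min at 37 °C, washed, resuspended at 2 × 10^5 cells/ml in HBSS with 10 μM DCFH-DA for 20 min at 37 °C. DCF read by flow cytometry (FL1-H). Mean ± SEM of three experiments in triplicate; ANOVA with Bonferroni.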
In general terms: A flow cytometer gives signals particle by particle.

Series [4] relates to PC-3. In words: Antioxidant activity in human PC3 cells assessed as decrease in t-BuOOH-induced ROS elevation at 10 uM incubated for 24 hrs prior to t-BuOOH-challenge measured after 30 mins by dichlorofluorescein-based flow cytometric analysis. The format is functional, cell-based. The method, boiled down:
as §1

Calls of active or inactive are those of the source. The rule behind the calls is not given here.

Consider 22 molecules from ChEMBL document CHEMBL2034822, “HPLC-ESIMS(n) profiling, isolation, structural elucidation, and evaluation of the antioxidant potential of phenolics from Paepalanthus geniculatus” (J Nat Prod, 2012).

In the case of `COc1c(O)cc2oc(-c3ccc(O)cc3)c(O[C@@H]3O[C@H](CO)[C@@H](O)[C@H](O)[C@H]3O[C@@H]3O[C@@H](C)[C@H](O)[C@@H](O)[C@H]3O)c(=O)c2c1O`, the Activity in series [1] was 1.53 mM; in the series on PC-3 [2], “Non-toxic”. Further, in the series on PC-3 [3], the result was inactive.
The corresponding values for `COc1c(O)cc2oc(-c3ccc(O)cc3)c(O[C@@H]3O[C@H](CO[C@@H]4O[C@@H](C)[C@H](O)[C@@H](OC(C)=O)[C@H]4OC(C)=O)[C@@H](O)[C@H](O)[C@H]3O)c(=O)c2c1O` are 1.4 mM, “Non-toxic” and “inactive”.
In the case of `COc1c(O)cc2oc(-c3ccc(O)c(O)c3)c(O[C@@H]3O[C@H](CO)[C@@H](O)[C@H](O)[C@H]3O)c(=O)c2c1O`, the Activity in series [1] was 0.525 mM; in the series with PC-3 [2] it was “Non-toxic”. Also, the outcome in the series on PC-3 [3] was inactive.
Consider `COc1cc(O[C@H]2O[C@H](CO[C@H]3O[C@H](CO)[C@@H](O)[C@H](O)[C@H]3O)[C@@H](O)[C@H](O)[C@H]2O)c2c(O)c3c(=O)oc(C)cc3c(OC)c2c1`, for which the Activity was 0.706 mM in series [1] and “Non-toxic” in the series on PC-3 [2]. In the series on PC-3 [3], the outcome was inactive.
The corresponding values for `COc1cc(/C=C/C(=O)OC[C@H]2O[C@@H](Oc3c(-c4ccc(O)cc4)oc4cc(O)c(OC)c(O)c4c3=O)[C@H](O)[C@@H](O)[C@@H]2O)ccc1O` are 0.984 mM, “Non-toxic” and “inactive”.
The corresponding values for `COc1c2cc(O)cc(O[C@@H]3O[C@H](CO)[C@@H](O)[C@H](O)[C@H]3O)c2c(O)c2c(=O)oc(C)cc12` are 0.898 mM, “Non-toxic” and “inactive”.
As to `COc1c(O)cc2oc(-c3ccc(O)cc3)c(O[C@@H]3O[C@H](COC(=O)[C@H]4[C@H](c5ccc(O)cc5)[C@H](C(=O)OC[C@H]5O[C@@H](Oc6c(-c7ccc(O)cc7)oc7cc(O)c(OC)c(O)c7c6=O)[C@H](O)[C@@H](O)[C@@H]5O)[C@H]4c4ccc(O)cc4)[C@@H](O)[C@H](O)[C@H]3O)c(=O)c2c1O` [GENICULATIN], the Activity in series [1] is 0.738 mM; in the series on PC-3 [2], “Non-toxic”. The outcome with PC-3 [3] was inactive.
The corresponding values for `COc1c(O)cc2oc(-c3ccc(O)cc3)c(O[C@@H]3O[C@H](CO)[C@@H](O)[C@H](O)[C@H]3O)c(=O)c2c1O` are 1.27 mM, “Non-toxic” and “inactive”.
Turning to `O=c1c(O[C@@H]2O[C@H](CO)[C@@H](O)[C@H](O)[C@H]2O)c(-c2ccc(O)c(O)c2)oc2cc(O)cc(O)c12`, the Activity in series [1] was 1.78 mM.
For the molecule `COc1c(O)cc2oc(-c3ccc(O)c(O)c3)c(O[C@@H]3O[C@H](CO[C@@H]4O[C@@H](C)[C@H](OC(C)=O)[C@@H](O)[C@H]4OC(C)=O)[C@@H](O)[C@H](O)[C@H]3O)c(=O)c2c1O`, the Activity was 1.21 mM in series [1] and “Non-toxic” in the series on PC-3 [2]. The outcome with PC-3 [3] was inactive.
As for `COc1c(O)cc2oc(-c3ccc(O)c(O)c3)c(O[C@@H]3O[C@H](CO[C@@H]4O[C@@H](C)[C@H](O)[C@@H](O)[C@H]4OC(C)=O)[C@@H](O)[C@H](O)[C@H]3O)c(=O)c2c1O`, the figures for the Activity (in series [1]; with PC-3 [2]) were 1.37 mM and “Non-toxic”, respectively. Also, the result with PC-3 [3] was inactive.
For the molecule `COc1c(O)cc2oc(-c3ccc(O)c(O)c3)c(O[C@@H]3O[C@H](CO[C@@H]4O[C@@H](C)[C@H](O)[C@@H](O)[C@H]4O)[C@@H](O)[C@H](O)[C@H]3O)c(=O)c2c1O`, the Activity was 2.02 mM in series [1] and “Non-toxic” in the series with PC-3 [2]. Moreover, in the series with PC-3 [4], the outcome was Active.
On to `COc1c2cc(O)cc(O[C@@H]3O[C@H](CO[C@@H]4O[C@H](CO)[C@@H](O)[C@H](O)[C@H]4O)[C@@H](O)[C@H](O)[C@H]3O)c2c(O)c2c(=O)oc(C)cc12`, for which the figures for the Activity (in series [1]; with PC-3 [2]) were 1.04 mM and “Non-toxic”, respectively. Moreover, the outcome with PC-3 [3] was inactive.
As to `O=c1c(O)c(-c2ccc(O)c(O)c2)oc2cc(O)cc(O)c12`, the Activity in series [1] was 1.87 mM.
Consider `COc1c(O)cc2oc(-c3ccc(O)cc3)c(O[C@@H]3O[C@H](CO[C@@H]4O[C@@H](C)[C@H](OC(C)=O)[C@@H](O)[C@H]4O)[C@@H](O)[C@H](O)[C@H]3O)c(=O)c2c1O`, for which the Activity is 0.968 mM in series [1] and “Non-toxic” with PC-3 [2]. The result with PC-3 [3] was inactive.
For `COc1c(O)cc2oc(-c3ccc(O)cc3)c(O[C@@H]3O[C@H](CO[C@@H]4O[C@@H](C)[C@H](O)[C@@H](O)[C@H]4OC(C)=O)[C@@H](O)[C@H](O)[C@H]3O)c(=O)c2c1O`, the Activity in series [1] was 1 mM; in the series on PC-3 [2], “Non-toxic”. In addition, the result in the series with PC-3 [3] was inactive.
As for `COc1c(O)cc2oc(-c3ccc(O)c(O)c3)c(O[C@@H]3O[C@H](CO[C@@H]4O[C@@H](C)[C@H](OC(C)=O)[C@@H](O)[C@H]4O)[C@@H](O)[C@H](O)[C@H]3O)c(=O)c2c1O`, the Activity was 2.16 mM in series [1] and “Non-toxic” in the series with PC-3 [2]. Moreover, the result with PC-3 [4] was Active.
In the case of `COc1cc2oc(-c3ccc(O)c(O)c3)c(O[C@@H]3O[C@H](CO[C@@H]4O[C@@H](C)[C@H](O)[C@@H](O)[C@H]4O)[C@@H](O)[C@H](O)[C@H]3O)c(=O)c2c(O)c1O`, the values for the Activity (in series [1]; in the series on PC-3 [2]) were 1.54 mM and “Non-toxic”, respectively. The result with PC-3 [3] was inactive.
For `COc1cc(O[C@H]2O[C@H](CO[C@@H]3O[C@H](CO)[C@@H](O)[C@@H](O)[C@H]3O)[C@@H](O)[C@H](O)[C@H]2O)c2c(O)c3c(=O)oc(C)cc3c(OC)c2c1`, in that order: 0.57 mM, “Non-toxic” and “inactive”.
The corresponding values for `COc1c(O)cc2oc(-c3ccc(O)cc3)c(O[C@@H]3O[C@H](COC(=O)/C=C/c4ccc(O)cc4)[C@@H](O)[C@H](O)[C@H]3O)c(=O)c2c1O` are 1.28 mM, “Non-toxic” and “inactive”.
Turning to `O=c1c(O[C@@H]2O[C@H](CO)[C@@H](O)[C@H](O)[C@H]2O)c(-c2ccc(O)cc2)oc2cc(O)cc(O)c12`, the Activity in series [1] amounted to 1.18 mM.
Regarding `COc1c(O)cc2oc(-c3ccc(O)cc3)c(O[C@@H]3O[C@H](CO[C@@H]4O[C@@H](C)[C@H](O)[C@@H](O)[C@H]4O)[C@@H](O)[C@H](O)[C@H]3O)c(=O)c2c1O`, the figures for the Activity (in series [1]; in the series with PC-3 [2]) were 2.06 mM and “Non-toxic”, respectively. In addition, the result in the series on PC-3 [4] was Active.
